The species named for one assay is Homo sapiens. The assay is described as follows: Ratio of human TLR7 activity to human TLR8 activity. The gist of the method: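 TLR7/TLR8 ratio computed from fold NF-κB (SEAP reporter) activation in HEK293 cells stably expressing human TLR7 versus TLR8, compounds at 50 μg/mL, 18 h exposure; representative of three independent experiments.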
The target of assay [1] is T1, Toll-like receptor 8 (Homo sapiens) (UniProt Q9NR97).
T1 sequence (whole entry): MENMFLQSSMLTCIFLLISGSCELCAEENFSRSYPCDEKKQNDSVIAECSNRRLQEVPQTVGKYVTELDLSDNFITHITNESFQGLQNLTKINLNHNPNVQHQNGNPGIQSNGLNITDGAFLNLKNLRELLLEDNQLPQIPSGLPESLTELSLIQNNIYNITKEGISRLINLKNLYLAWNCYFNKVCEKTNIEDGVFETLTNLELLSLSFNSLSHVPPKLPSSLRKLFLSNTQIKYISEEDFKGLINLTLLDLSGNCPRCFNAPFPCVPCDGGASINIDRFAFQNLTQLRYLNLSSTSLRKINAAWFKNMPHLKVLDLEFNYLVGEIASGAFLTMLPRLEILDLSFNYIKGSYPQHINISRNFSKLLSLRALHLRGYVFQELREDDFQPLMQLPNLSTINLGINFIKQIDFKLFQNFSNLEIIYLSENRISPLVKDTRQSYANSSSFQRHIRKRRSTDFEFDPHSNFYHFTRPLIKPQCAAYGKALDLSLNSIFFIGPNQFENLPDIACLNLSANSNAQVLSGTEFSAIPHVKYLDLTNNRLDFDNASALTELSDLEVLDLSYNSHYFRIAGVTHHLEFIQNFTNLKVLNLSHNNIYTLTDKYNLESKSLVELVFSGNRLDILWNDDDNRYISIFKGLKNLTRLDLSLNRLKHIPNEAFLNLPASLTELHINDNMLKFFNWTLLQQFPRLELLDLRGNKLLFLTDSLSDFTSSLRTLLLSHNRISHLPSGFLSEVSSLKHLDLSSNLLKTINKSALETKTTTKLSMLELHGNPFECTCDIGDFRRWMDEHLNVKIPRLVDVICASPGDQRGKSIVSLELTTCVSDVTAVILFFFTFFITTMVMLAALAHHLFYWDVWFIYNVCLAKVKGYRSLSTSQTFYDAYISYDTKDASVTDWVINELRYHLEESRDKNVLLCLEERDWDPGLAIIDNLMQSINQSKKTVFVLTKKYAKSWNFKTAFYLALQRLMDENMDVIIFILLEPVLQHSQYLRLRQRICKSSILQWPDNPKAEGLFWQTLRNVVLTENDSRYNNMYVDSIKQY
In words: Activation of human TLR8 expressed in HEK293XL assessed as induction of NF-kappaB activity by reporter gene assay. The method, boiled down: (§1)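 HEK293 cells stably expressing human TLR7 or TLR8, transiently transfected with SEAP reporter plasmid; medium replaced, SIMRA compounds added, 18 h incubation. Supernatant SEAP measured by QuantiBlue; expressed as fold increase in NF-κB activity over PBS control. Tabulated data at 50 μg/mL, representative of three independent experiments.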

Assay [2] has as its target T2, Toll-like receptor 7 (Homo sapiens) (UniProt Q9NYK1).
T2 sequence (whole entry): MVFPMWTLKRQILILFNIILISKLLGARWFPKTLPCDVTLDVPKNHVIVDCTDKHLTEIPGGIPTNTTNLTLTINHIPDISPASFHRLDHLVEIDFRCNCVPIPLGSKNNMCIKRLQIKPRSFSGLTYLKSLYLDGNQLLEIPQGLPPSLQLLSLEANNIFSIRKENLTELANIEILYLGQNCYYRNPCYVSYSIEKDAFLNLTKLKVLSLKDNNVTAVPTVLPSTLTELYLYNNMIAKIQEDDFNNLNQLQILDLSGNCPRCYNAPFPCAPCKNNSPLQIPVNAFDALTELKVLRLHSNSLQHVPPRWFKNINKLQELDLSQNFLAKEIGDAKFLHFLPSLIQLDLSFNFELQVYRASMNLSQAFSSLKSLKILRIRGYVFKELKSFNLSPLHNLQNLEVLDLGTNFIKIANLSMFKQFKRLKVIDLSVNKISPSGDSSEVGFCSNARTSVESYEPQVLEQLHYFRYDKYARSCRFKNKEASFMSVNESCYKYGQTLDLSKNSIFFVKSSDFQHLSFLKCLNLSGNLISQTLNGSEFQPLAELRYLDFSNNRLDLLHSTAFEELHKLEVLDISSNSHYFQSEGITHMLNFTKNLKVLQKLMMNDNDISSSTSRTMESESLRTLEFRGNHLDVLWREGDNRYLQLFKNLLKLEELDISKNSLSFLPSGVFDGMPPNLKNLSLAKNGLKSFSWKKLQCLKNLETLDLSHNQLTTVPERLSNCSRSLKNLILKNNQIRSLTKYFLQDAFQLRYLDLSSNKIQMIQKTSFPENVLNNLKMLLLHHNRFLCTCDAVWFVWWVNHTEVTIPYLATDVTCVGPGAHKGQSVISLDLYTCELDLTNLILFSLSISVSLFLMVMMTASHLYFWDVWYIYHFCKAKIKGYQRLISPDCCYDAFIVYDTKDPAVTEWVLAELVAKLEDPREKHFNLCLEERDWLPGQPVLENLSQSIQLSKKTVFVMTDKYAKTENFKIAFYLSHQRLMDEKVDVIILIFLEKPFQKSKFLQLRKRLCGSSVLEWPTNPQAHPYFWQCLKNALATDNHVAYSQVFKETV
The assay is described as follows: Activation of human TLR7 expressed in HEK293XL assessed as induction of NF-kappaB activity by reporter gene assay. The method, boiled down:
as §1

The source made the active and inactive calls. No cut-off for these calls is given here.

Regarding `Nc1ccn([C@@H]2O[C@H](COP(=O)(S)O[C@H]3[C@@H](O)[C@H](n4cnc5c(N)ncnc54)O[C@@H]3CO)[C@@H](OP(=O)(S)OC[C@H]3O[C@@H](n4ccc(=O)[nH]c4=O)[C@H](O)[C@@H]3OP(=O)(S)OC[C@H]3O[C@@H](n4ccc(=O)[nH]c4=O)[C@H](O)[C@@H]3OP(=O)(S)OC[C@H]3O[C@@H](n4cnc5c(=O)[nH]c(N)nc54)[C@H](O)[C@@H]3OP(=O)(S)OC[C@H]3O[C@@H](n4cnc5c(N)ncnc54)[C@H](O)[C@@H]3OP(=O)(S)OC[C@H]3O[C@@H](n4ccc(N)nc4=O)[C@H](O)[C@@H]3OP(=O)(S)OC[C@H]3O[C@@H](n4cnc5c(=O)[nH]c(N)nc54)[C@H](O)[C@@H]3OP(=O)(S)OC[C@H]3O[C@@H](n4cnc5c(N)ncnc54)[C@H](O)[C@@H]3OP(=O)(S)OC[C@H]3O[C@@H](n4ccc(=O)[nH]c4=O)[C@H](O)[C@@H]3OP(=O)(S)OC[C@H]3O[C@@H](n4ccc(=O)[nH]c4=O)[C@H](O)[C@@H]3OP(=O)(S)OCC(O)COP(=O)(S)O[C@H]3[C@@H](O)[C@H](n4ccc(=O)[nH]c4=O)O[C@@H]3COP(=O)(S)O[C@H]3[C@@H](O)[C@H](n4ccc(=O)[nH]c4=O)O[C@@H]3COP(=O)(S)O[C@H]3[C@@H](O)[C@H](n4cnc5c(N)ncnc54)O[C@@H]3COP(=O)(S)O[C@H]3[C@@H](O)[C@H](n4cnc5c(=O)[nH]c(N)nc54)O[C@@H]3COP(=O)(S)O[C@H]3[C@@H](O)[C@H](n4ccc(N)nc4=O)O[C@@H]3COP(=O)(S)O[C@H]3[C@@H](O)[C@H](n4cnc5c(N)ncnc54)O[C@@H]3COP(=O)(S)O[C@H]3[C@@H](O)[C@H](n4cnc5c(=O)[nH]c(N)nc54)O[C@@H]3COP(=O)(S)O[C@H]3[C@@H](O)[C@H](n4ccc(=O)[nH]c4=O)O[C@@H]3COP(=O)(S)O[C@H]3[C@@H](O)[C@H](n4ccc(=O)[nH]c4=O)O[C@@H]3COP(=O)(S)O[C@H]3[C@@H](O)[C@H](n4ccc(N)nc4=O)O[C@@H]3COP(=O)(S)O[C@H]3[C@@H](O)[C@H](n4cnc5c(N)ncnc54)O[C@@H]3CO)[C@H]2O)c(=O)n1` (stereo partly specified), the Activity entry in the assay filed under Homo sapiens is “Dose-dependent effect”. The outcome in assay [1] and in assay [2] was inactive.

In the case of `Nc1ccn([C@@H]2O[C@H](COP(=O)(S)O[C@H]3[C@@H](O)[C@H](n4cnc5c(N)ncnc54)O[C@@H]3CO)[C@@H](OP(=O)(S)OC[C@H]3O[C@@H](n4ccc(=O)[nH]c4=O)[C@H](O)[C@@H]3OP(=O)(S)OC[C@H]3O[C@@H](n4ccc(=O)[nH]c4=O)[C@H](O)[C@@H]3OP(=O)(S)OC[C@H]3O[C@@H](n4ccc5c(=O)[nH]c(N)nc54)[C@H](O)[C@@H]3OP(=O)(S)OC[C@H]3O[C@@H](n4cnc5c(N)ncnc54)[C@H](O)[C@@H]3OP(=O)(S)OC[C@H]3O[C@@H](n4cnc5c(N)ncnc54)[C@H](O)[C@@H]3OP(=O)(S)OC[C@H]3O[C@@H](n4cnc5c(=O)[nH]c(N)nc54)[C@H](O)[C@@H]3OP(=O)(S)OC[C@H]3O[C@@H](n4ccc(N)nc4=O)[C@H](O)[C@@H]3OP(=O)(S)OC[C@H]3O[C@@H](n4ccc(=O)[nH]c4=O)[C@H](O)[C@@H]3OP(=O)(S)OC[C@H]3O[C@@H](n4ccc(=O)[nH]c4=O)[C@H](O)[C@@H]3OP(=O)(S)OCC(O)COP(=O)(S)O[C@H]3[C@@H](O)[C@H](n4ccc(=O)[nH]c4=O)O[C@@H]3COP(=O)(S)O[C@H]3[C@@H](O)[C@H](n4ccc(=O)[nH]c4=O)O[C@@H]3COP(=O)(S)O[C@H]3[C@@H](O)[C@H](n4ccc(N)nc4=O)O[C@@H]3COP(=O)(S)O[C@H]3[C@@H](O)[C@H](n4cnc5c(=O)[nH]c(N)nc54)O[C@@H]3COP(=O)(S)O[C@H]3[C@@H](O)[C@H](n4cnc5c(N)ncnc54)O[C@@H]3COP(=O)(S)O[C@H]3[C@@H](O)[C@H](n4cnc5c(N)ncnc54)O[C@@H]3COP(=O)(S)O[C@H]3[C@@H](O)[C@H](n4cnc5c(=O)[nH]c(N)nc54)O[C@@H]3COP(=O)(S)O[C@H]3[C@@H](O)[C@H](n4ccc(=O)[nH]c4=O)O[C@@H]3COP(=O)(S)O[C@H]3[C@@H](O)[C@H](n4ccc(=O)[nH]c4=O)O[C@@H]3COP(=O)(S)O[C@H]3[C@@H](O)[C@H](n4ccc(N)nc4=O)O[C@@H]3COP(=O)(S)O[C@H]3[C@@H](O)[C@H](n4cnc5c(N)ncnc54)O[C@@H]3CO)[C@H]2O)c(=O)n1` (stereo partly specified), in the assay listed under Homo sapiens, the Activity result was “Dose-dependent effect”. The result in assay [1] and in assay [2] was inactive.
